Measured values from ChEMBL document CHEMBL4513216, “Probing the Open Global Health Chemical Diversity Library for Multistage-Active Starting Points for Next-Generation Antimalarials” (ACS Infect Dis, 2020).

Experiment: Toxicity liver stage against HepG2, at 10uM
Assay type: cell-based
Design: test concentration 10 uM, cell line HepG2-A16-CD81EGFP
Conditions: human, HepG2-A16-CD81EGFP cells; read-out: INHIBITION
In short: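 Uninfected HepG2-A16-CD81EGFP cells, 3 × 10^3 per well, 1536-well, plated on prespotted compound at 10 μM final, parasite-free screening media added to match infected plates; puromycin 10 μM positive, DMSO 0.5% negative; run in parallel with 48 h PbLuc assay at 37 °C, 5% CO2; viability by CellTiter-Glo luminescence, normalized to controls.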

O=c1cc(CSc2nnc[nH]2)nc2sc3c(n12)CCCC3
cytotoxicity at 10 µM: -6.04%

CC(C)CCn1nc2ccc(S(=O)(=O)N3CCOCC3)cn2c1=O
cytotoxicity at 10 µM: -2.13%

CCOCC(=O)NCCCn1ccnc1-c1ccccc1
cytotoxicity at 10 µM: -1.11%

O=C(O)CC(CC(=O)NCCc1ccsc1)c1cccs1 (stereo unspecified)
cytotoxicity at 10 µM: -10.9%

CN1CCN(C(=O)c2cccn2C)Cc2cccnc21
cytotoxicity at 10 µM: 5.73%

CCOc1ccc(-c2cc(=O)n3c(n2)CCCCC3)cc1
cytotoxicity at 10 µM: 5.36%

CC(C)Cc1nc(OCC(N)=O)c(C#N)c2c1CCC2
cytotoxicity at 10 µM: 75.7%

COC(=O)CC(c1cnn(C)c1)c1oc(C)cc(=O)c1O (stereo unspecified)
cytotoxicity at 10 µM: 21.9%

NC(=O)c1ccc2c(c1)nc1n2CCN(Cc2ccccc2)C1
cytotoxicity at 10 µM: -8.8%

c1cnc2c(CN3CCCCC3c3ccncn3)cnn2c1 (stereo unspecified)
cytotoxicity at 10 µM: -10.2%

CN1CCN(c2ncccn2)CC(C(=O)N(C)C)C1 (stereo unspecified)
cytotoxicity at 10 µM: 0.651%

Oc1cc(C2CCCCN2C2CCCC2)nc(-c2ccncc2)n1 (stereo unspecified)
cytotoxicity at 10 µM: 5.94%

COc1cccc(CNCc2nc3ccccc3c(=O)[nH]2)c1
cytotoxicity at 10 µM: 1.26%

CO[C@H]1CN(S(=O)(=O)c2ccc(C)cc2)C[C@@]12CCCO2
cytotoxicity at 10 µM: -0.479%

CCn1ccc2ccnc(CC3CN(C(=O)c4ccc(F)cc4)C3)c21
cytotoxicity at 10 µM: -3.3%

CC(=O)N1CCN([C@@H]2CC[C@@H](NC(=O)c3cncc(C)c3)[C@H]2O)CC1
cytotoxicity at 10 µM: 2.6%

CCc1ccccc1CNC(=O)CCc1cnn(C)c1
cytotoxicity at 10 µM: -3.09%

Cc1noc(C2CCN(C(=O)c3cc(Cl)c(Cl)n3C)CC2)n1
cytotoxicity at 10 µM: 10.7%

Cc1ccc(C(=O)Nc2cc(C(N)=O)ccc2CN(C)C)cc1Cl
cytotoxicity at 10 µM: 18.5%

Cn1cc(S(=O)(=O)NCC(C)(O)c2ccsc2)cn1 (stereo unspecified)
cytotoxicity at 10 µM: 22.1%

COC(=O)c1ccc(CN2CCC(c3n[nH]c(C)n3)CC2)s1
cytotoxicity at 10 µM: -2.87%

CC(O)CN(C)c1cc(C(F)(F)F)nc(-c2cccnc2)n1 (stereo unspecified)
cytotoxicity at 10 µM: -6.68%

COc1ccc(Oc2ncccc2NC(=O)N2CC[C@H](O)C2)cc1
cytotoxicity at 10 µM: 1.7%

CC(C)(C)c1nccc(N2CCCCC2CNS(C)(=O)=O)n1 (stereo unspecified)
cytotoxicity at 10 µM: -2.84%

CC(C(=O)NC1(C#N)CCCCC1)N1CCc2c(ncn2C2CC2)C1 (stereo unspecified)
cytotoxicity at 10 µM: 7.66%

COc1cc(CNC(=O)Nc2nnc(C3CC3)s2)ccc1O
cytotoxicity at 10 µM: 31.3%

CC1CN(c2ccc(NC(=O)Cn3cccn3)cc2)CCO1 (stereo unspecified)
cytotoxicity at 10 µM: 3.94%

Cn1cnnc1CNC(=O)Nc1ccc(OC2CCC2)c(F)c1
cytotoxicity at 10 µM: 1.03%

CCCN(C)C(=O)c1cc(S(=O)(=O)NCC)ccc1C
cytotoxicity at 10 µM: -0.403%

CS(=O)(=O)Nc1ccc(CNC(=O)CN2CCc3ccccc32)cc1
cytotoxicity at 10 µM: 7.1%

CC(CN1CCCC1=O)NC(=O)c1ccc(-c2ccco2)[nH]c1=O (stereo unspecified)
cytotoxicity at 10 µM: -5.04%

Cc1cccc(N2CCN(C(=O)CN3CCC(C(N)=O)CC3)CC2)c1
cytotoxicity at 10 µM: 4.52%

CSc1nsc(NC(=O)N2CCc3ccccc3C2)n1
cytotoxicity at 10 µM: 11.3%

Cc1cc(C)n(CC2CCCN2C(=O)c2ccc3[nH]c(=O)[nH]c3c2)n1 (stereo unspecified)
cytotoxicity at 10 µM: 3.18%

Cc1nccn1-c1cc(CNC(=O)N2CCSCC2)ccn1
cytotoxicity at 10 µM: -0.613%

CS(=O)(=O)CCn1ccc(NC(=O)Cc2cccc(Cl)c2)n1
cytotoxicity at 10 µM: -3.36%

c1coc(-c2nnc(CN(Cc3cccs3)CC3CCCO3)o2)c1 (stereo unspecified)
cytotoxicity at 10 µM: 5.79%

CC(=O)c1c[nH]c(C(=O)N2CCN(C(C(N)=O)c3ccccc3)CC2)c1 (stereo unspecified)
cytotoxicity at 10 µM: 8.61%

Cc1nc(C2(NCc3cc(C#N)ccc3F)CCCCC2)no1
cytotoxicity at 10 µM: 9.68%

Cn1cc(C(=O)Nc2ccnc(Oc3ccccc3)c2)ccc1=O
cytotoxicity at 10 µM: -4.5%

CCC(NC(=O)c1ccc2[nH]ccc2c1)C(=O)N1CCOCC1 (stereo unspecified)
cytotoxicity at 10 µM: 5.84%

CC(C)CNC(=O)CNC(=O)NCC(O)c1ccc2ccccc2c1 (stereo unspecified)
cytotoxicity at 10 µM: -2.52%

Cc1cc(CNC2(c3ccc(Cl)cc3)CC2)no1
cytotoxicity at 10 µM: 1.5%

N#Cc1cccc(S(=O)(=O)N2CC(CC(=O)O)c3ccccc32)c1 (stereo unspecified)
cytotoxicity at 10 µM: -1.11%

CC(C(=O)N(C)Cc1nnc2n1CCC2)S(C)(=O)=O (stereo unspecified)
cytotoxicity at 10 µM: -6.56%

CN(CC(=O)NC(Cc1ccccc1)C1CCCC1)S(C)(=O)=O (stereo unspecified)
cytotoxicity at 10 µM: 15.1%

COC(=O)N1CCN(CCCc2nnnn2-c2ccccc2)CC1
cytotoxicity at 10 µM: 14%

Cn1ncnc1NCc1ccccc1Cl
cytotoxicity at 10 µM: -8.04%

O=C(NCC1(O)CCOC1)c1ccccc1Cl (stereo unspecified)
cytotoxicity at 10 µM: -40.3%

O=C(Nc1cccnn1)NC(CCCO)c1ccccc1 (stereo unspecified)
cytotoxicity at 10 µM: -0.908%

Cc1cc(CCC(=O)N2CCC(O)CC2)ccc1Br
cytotoxicity at 10 µM: -4.3%

CCCC(=O)N1CCCCC1C(=O)Nc1ccc(-c2nnc[nH]2)cc1 (stereo unspecified)
cytotoxicity at 10 µM: 7.65%

CCN(CC)c1ccc(C(=O)NCc2cccnc2-n2cncn2)cn1
cytotoxicity at 10 µM: 11.7%

COc1ccc(NC(=O)C2CCOC2)c(N2CCN(C(C)=O)CC2)n1 (stereo unspecified)
cytotoxicity at 10 µM: -12.2%

CC(O)CN1CCN(C(=O)c2cnn(-c3ccc(Cl)cc3)c2)CC1 (stereo unspecified)
cytotoxicity at 10 µM: -10.3%

Cn1cc(S(=O)(=O)N2CCCC2CC(=O)c2cccs2)cn1 (stereo unspecified)
cytotoxicity at 10 µM: -8.08%

COCCN(Cc1ccc(F)cc1Cl)C(=O)c1ccc(=O)[nH]n1
cytotoxicity at 10 µM: 0.469%

CC(C)c1noc(CN(Cc2ccccc2F)C2CC2)n1
cytotoxicity at 10 µM: -7.96%

CC(O)CN1CCN(C(=O)c2cc3ccccc3[nH]c2=O)CC1 (stereo unspecified)
cytotoxicity at 10 µM: 0.407%

Cc1cccc(CN2CC[C@@H]3O[C@@H](C(=O)N4CCN(C)CC4)C[C@@H]32)c1
cytotoxicity at 10 µM: 8.01%

O=C(c1ccnnc1)N1CCC2(CC1)CCN(C(=O)c1cccnc1)C2
cytotoxicity at 10 µM: -97.8%

COCCC(=O)N1CCC2(COCc3cnc(-c4ccccc4)nc32)C1 (stereo unspecified)
cytotoxicity at 10 µM: 3.6%

O=C(C1CCC1)N1CCn2c(COc3ncccn3)nnc2C1
cytotoxicity at 10 µM: 3.09%

CSCc1noc(CNC(=O)C2CCN(C(=O)C3CCC3)CC2)n1
cytotoxicity at 10 µM: 6.35%

COc1ccc(Cc2nc3c([nH]2)CC(C)(C)CNC3=O)c(OC)c1
cytotoxicity at 10 µM: -1.02%

O=C(c1cnn[nH]1)N(CCCO)Cc1cccnc1
cytotoxicity at 10 µM: -2.48%

Cc1nc2c(c(N3CCCOCC3)n1)CCN(C(=O)N1CCCC1)CC2
cytotoxicity at 10 µM: 9.2%

CC(C)c1cc(CN2CCN(c3cccnc3)CC2)n(C)n1
cytotoxicity at 10 µM: -0.0184%

Cc1cc(CNC(=O)C2CC(=O)N(CCN(C)C)C2)cc(C)n1 (stereo unspecified)
cytotoxicity at 10 µM: 3.05%

CC(C)c1noc(C2CC(=O)N(CCN(C)C)C2)n1 (stereo unspecified)
cytotoxicity at 10 µM: -8.25%

Cc1nc[nH]c1CN1CCOC(CCNC(=O)c2ccsc2)C1 (stereo unspecified)
cytotoxicity at 10 µM: -13.1%

CCCc1nnc(NCCc2noc(C3CC3)n2)o1
cytotoxicity at 10 µM: 0.0902%

C1CCC(c2nnc3sc(C4CCOC4)nn23)C1 (stereo unspecified)
cytotoxicity at 10 µM: -2.16%

CN(C)C(=O)CN1CCC(c2nnc(Cn3cccn3)n2C2CC2)CC1
cytotoxicity at 10 µM: -6.65%

COc1ccc(CCN(C)C(C(=O)O)c2ccc(F)c(C)c2)cc1OC (stereo unspecified)
cytotoxicity at 10 µM: 2.93%

Cc1[nH]c2c(C)ccc(C)c2c1CC(=O)NCc1csc(N(C)C)n1
cytotoxicity at 10 µM: -6.65%

Cc1cnc(N2CCCC(O)C2)nc1-c1ccnn1C (stereo unspecified)
cytotoxicity at 10 µM: -0.271%

Cc1cccc2cc(CN3CCC(O)(CN4CCCC4)CC3)c(=O)[nH]c12
cytotoxicity at 10 µM: -14.9%

Cc1ccc(CCNC(=O)CC2COCCN2S(=O)(=O)N(C)C)s1 (stereo unspecified)
cytotoxicity at 10 µM: 1.69%

Nc1nc2c(c(=O)[nH]1)CCN(C(=O)c1cccc3nccnc13)C2
cytotoxicity at 10 µM: -11.4%

CC(C)CN1CCc2[nH]cnc2C12CCN(C(=O)c1cccnc1)CC2
cytotoxicity at 10 µM: 23.4%

CNc1cc(CCNC(=O)c2cccnc2)nc(-c2ccncc2)n1
cytotoxicity at 10 µM: 1.52%

CC(C)c1noc(CN2CCN(C(=O)c3ccc(F)cc3)CC2)n1
cytotoxicity at 10 µM: -9.73%

c1ccc(-c2noc(CCCN3CCCC3Cn3cncn3)n2)cc1 (stereo unspecified)
cytotoxicity at 10 µM: -2.06%

Cn1ccnc1CN1CCN(CC(=O)NCc2cccs2)CC1
cytotoxicity at 10 µM: -8.25%

COc1c(CNCc2ccc(Cn3ccnc3)cc2)c(C)nn1C
cytotoxicity at 10 µM: -25.1%

CCn1ccnc1CN1CCCN(C(=O)c2ccnn2C)CC1
cytotoxicity at 10 µM: -5.39%

CC(Cn1ccnc1)NC(=O)NCCc1cccnc1 (stereo unspecified)
cytotoxicity at 10 µM: -12.1%

Cc1cccc(NC2CCN(C(=O)Nc3ccncc3)CC2)n1
cytotoxicity at 10 µM: -17.1%

COc1ccc2cc(C(=O)N3CCCC3Cn3cc(C)cn3)[nH]c2c1 (stereo unspecified)
cytotoxicity at 10 µM: -0.743%

CN(Cc1cnn(C)c1)C(=O)C1CCCN1Cc1ccccn1 (stereo unspecified)
cytotoxicity at 10 µM: -25.8%

CC(C)c1nc2n(n1)CC(NCc1nc(C3CC3)no1)CC2 (stereo unspecified)
cytotoxicity at 10 µM: -7.59%

COc1cccc(C(=O)N2CCCC(CNS(C)(=O)=O)C2)c1 (stereo unspecified)
cytotoxicity at 10 µM: -17.9%

Cc1nnc2n1CCN(C(=O)c1cc(C)n(-c3ccccn3)c1C)C2
cytotoxicity at 10 µM: 0.765%

COc1cc(C(=O)N(Cc2cnn(C)c2)C(C)C)ccc1OCC(N)=O
cytotoxicity at 10 µM: -5.45%

O=C(CN1CCOC(Cn2cccn2)C1)NCCc1ccc(F)cc1 (stereo unspecified)
cytotoxicity at 10 µM: -15.6%

O=C(C1CCS(=O)(=O)C1)N1CCN(c2cnccn2)CC1 (stereo unspecified)
cytotoxicity at 10 µM: -6.66%

CCOC1CCN(C(=O)c2cnn(-c3ccccc3Cl)c2)CC1
cytotoxicity at 10 µM: -9.78%

COc1cc(C)nc(N2CCN(C(=O)c3ccccc3C)CC2)n1
cytotoxicity at 10 µM: -2.18%

CCc1nc(C2CCCN2CCn2cncn2)no1 (stereo unspecified)
cytotoxicity at 10 µM: -8.13%

Cc1cc(C)nc(NCCC(=O)NCCn2ccnc2C)n1
cytotoxicity at 10 µM: 2.77%

O=C(c1cccnc1)N1CCC2(CC1)CCN(c1ccsc1)C2=O
cytotoxicity at 10 µM: 6.84%

CC(C)CN1CCO[C@H]2CCN(c3cnccn3)CC[C@@H]21
cytotoxicity at 10 µM: 2.31%

COCC1CC2(CCN(c3ccc(C)nn3)CC2)CN1C(C)C (stereo unspecified)
cytotoxicity at 10 µM: -112%

CCCN1CCC(c2nc3ccc(-c4ccncc4)cn3n2)CC1
cytotoxicity at 10 µM: -117%

CCCNCc1cn(Cc2ccccc2)nc1-c1cccnc1
cytotoxicity at 10 µM: 5.13%

Cn1ccnc1CN1CCC2(CC1)CCN(c1ccccc1)C2=O
cytotoxicity at 10 µM: -9.06%

CNC(=O)[C@@H]1C[C@H]2CN(C(=O)c3ccco3)C[C@H]2N1C(C)C
cytotoxicity at 10 µM: -1.84%

Cc1cccc(CO[C@@H]2CC[C@H]3[C@H]2OCCN3Cc2ccsc2)n1
cytotoxicity at 10 µM: -16.3%

O=c1cc(Cn2cncn2)nc2n1CCCN(CCN1CCCC1)C2
cytotoxicity at 10 µM: 2.78%

NC1CCC(n2cc(C(=O)N[C@H]3CCCc4ccccc43)nn2)CC1 (stereo partly specified)
cytotoxicity at 10 µM: -5.71%
